Among the data in the RNAGym collection of RNA variant scans (doi:10.1126/science.aae0568) are yeast fitness values, retold here.

The chains are these.
B1: tRNA (parent)
chain: GUUCCGUUGGCGUAAUGGUAACGCGUCUCCCUCCUAAGGAGAAGACUGCGGGUUCGAGUCCCGUACGGAACG

This sample holds only a part of the variants without activity.

The variants in the series derive from B1. In words: yeast fitness relative to wild type (ratio to wild type); higher = fitter; tRNA-Arg(CCU), competitive growth, 37 C, YPD. Summed up: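 Amplicons of the tRNA-Arg(CCU) gene were sequenced, 100-nucleotide paired-end, from the start population and from each end population of a pooled yeast competition. The competition, in six parallel replicates, lasted 24 hours in YPD at 37°C. Fitness relative to wild type was calculated from changes in genotype frequencies. Genotypes had to have ≥ 100 starting reads, and estimates < 0.5 were set to 0.5.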
With G23A C29G A45U C62U, the yeast fitness is no more than 0.5.

With U13A A45G, the yeast fitness was 0.92.

With C5A G17A A36G G67A A69U, the yeast fitness is no more than 0.5.

For G9A C31A U47C G67A, the yeast fitness is no more than 0.5.

In the case of C22U G52C, the yeast fitness was 0.537.

On to U7G C11A C22G C30G, for which the yeast fitness was no more than 0.5.

C5G C29U A42C C55U: the yeast fitness was no more than 0.5.

As for C29A C31U A37U A65G, the yeast fitness was no more than 0.5.

G25A G56A A69C: the yeast fitness is 0.773.

For the variant U26A G58C, the yeast fitness is 0.98.

For A14C G23C A36U, the yeast fitness was 0.68.

A15G G48A A65C: the yeast fitness amounted to 0.686.

As for C33A A36C G51A, the yeast fitness was 0.721.

As to U3A U13C C49G, the yeast fitness was no more than 0.5.

For the variant C4G G23C C55U A70U, the yeast fitness is no more than 0.5.

Consider C46U U54C, for which the yeast fitness is 0.717.

Take C5G A20C: the yeast fitness is 0.813.

In the case of G6A G9C C24U C30G C31A A43G A65C, the yeast fitness was no more than 0.5.

With A21C A43U G50A G52U A69C, the yeast fitness is 0.554.

With A14U U19A A21C G48C A70G, the yeast fitness worked out at 0.505.

On to C4A U7A U8G A45C A65G C66G, for which the yeast fitness was no more than 0.5.

As for C4U C24A C62U A69U, the yeast fitness was no more than 0.5.

C5U U26A C55G C61A: the yeast fitness was no more than 0.5.

For G17C U53A C60A G67A, the yeast fitness was no more than 0.5.

For C11A A43G G50C G56C A65G, the yeast fitness was no more than 0.5.

Regarding C5A U7C C30A C31U, the yeast fitness is no more than 0.5.

As for G9A A14G C60U C62U, the yeast fitness was no more than 0.5.

As for G25C U32G G41A, the yeast fitness is 0.565.

Take G18C C30G U32C A69U: the yeast fitness was no more than 0.5.

U2G C24G C30G C31U U35A A36U G44A G63C: the yeast fitness turned out to be 0.552.

As to U3A C5A G6C A15G U16A U26G G38C U54A, the yeast fitness was no more than 0.5.

In the case of G9A C31A G41C C55U, the yeast fitness was no more than 0.5.

Consider C33A G38C G50A U64C, for which the yeast fitness is no more than 0.5.

For the variant A20U C29U C49G C55A G68C, the yeast fitness is no more than 0.5.

Regarding G6A C55U, the yeast fitness was found to be 0.677.

C27G C49A G52C C60U: the yeast fitness was no more than 0.5.

Regarding C24U A42U G52C, the yeast fitness came to 0.578.

On to U19G A43U G51U A65G G68A, for which the yeast fitness was no more than 0.5.

On to U8C A14U, for which the yeast fitness came out at 0.805.

Regarding U26A U28C C30G C62A, the yeast fitness is no more than 0.5.

Turning to C4A U35C G44C, the yeast fitness was no more than 0.5.

Consider C4G G38C, for which the yeast fitness came out at 0.763.

U3G G38A C60A: the yeast fitness was no more than 0.5.

With A36C G39C A65C A69C, the yeast fitness is no more than 0.5.

As for C5A C46A, the yeast fitness was found to be 0.97.

Regarding G56A A57G, the yeast fitness came out at 0.905.

As for U7C C62U, the yeast fitness was 0.802.

Take C4G G17A G63A C66U: the yeast fitness is no more than 0.5.

Regarding A15U A57G, the yeast fitness was 0.927.

For A15C A21U C62U, the yeast fitness turned out to be 0.53.

Take A36G A65G A70G: the yeast fitness amounted to 0.639.

On to C11G C24U G67A, for which the yeast fitness is no more than 0.5.

As for U3C A14C G44C G50C U54C C55A, the yeast fitness was no more than 0.5.

Take G23A A43U C62U: the yeast fitness stood at 0.751.

For G41A C60G, the yeast fitness was 0.646.

For A20C A57C C60A, the yeast fitness is no more than 0.5.

On to C62A C66U, for which the yeast fitness is 0.694.

For U16A A20G C27U C29A G41C G63A, the yeast fitness was no more than 0.5.

On to C5G C55G A65C G67A, for which the yeast fitness was no more than 0.5.

As for A15U G17A C46U C62U, the yeast fitness was found to be 0.865.

Regarding C11U A42C A57C, the yeast fitness is no more than 0.5.

Consider U16G C22A C61A, for which the yeast fitness was no more than 0.5.

With G10C U19A C66U, the yeast fitness is no more than 0.5.

Take A21C C30A A42C G48C C49U U54C: the yeast fitness turned out to be 0.598.

Take A45U A70C: the yeast fitness stood at 0.987.

As to A21C A65C G67U, the yeast fitness is no more than 0.5.

For the variant G17C G41A, the yeast fitness is 0.615.

On to U19C A20C C24A G56A, for which the yeast fitness was no more than 0.5.

In the case of U16C C29U A36U A40C C46U, the yeast fitness is no more than 0.5.

On to U7A A15G C34G, for which the yeast fitness was no more than 0.5.

Regarding G67A G68C, the yeast fitness was 0.819.

For the variant U28A A37G G51C A57C, the yeast fitness is no more than 0.5.

C5G A14U C27U A42U A43U U47C: the yeast fitness was no more than 0.5.

For the variant C5G C11G A14U A15U C29A C60G, the yeast fitness was no more than 0.5.

On to G9A C31G, for which the yeast fitness amounted to 0.819.

For the variant U16C A21G, the yeast fitness amounted to 0.91.

On to A14U C49A G68A, for which the yeast fitness was no more than 0.5.

With C27A C33G G39A C49G, the yeast fitness was no more than 0.5.

As for C22U C29U G41A G48A C62A, the yeast fitness was found to be 0.611.

Take U8A G18C C24A U32C A70U: the yeast fitness is no more than 0.5.

Turning to G48C G52C A57C G58A C66U, the yeast fitness was no more than 0.5.

On to C11A C30U C49A A69U, for which the yeast fitness is no more than 0.5.

Turning to C4G C11G G50A, the yeast fitness was no more than 0.5.

Regarding U3C C27A, the yeast fitness was 0.706.

As for U3C U16G G18A A43C U53A, the yeast fitness was no more than 0.5.

As to C24G A36U A65G, the yeast fitness is no more than 0.5.

With U35A G58C, the yeast fitness was 0.634.

For G12C U16A C24G G58C C61G, the yeast fitness is no more than 0.5.

Consider A36G A65U, for which the yeast fitness stood at 0.991.

For G12C C27A G56C, the yeast fitness worked out at 0.702.

With C29A C49A, the yeast fitness was found to be 0.506.

Take U28C G38C A45U G68A A69C: the yeast fitness was no more than 0.5.

For the variant C5G C11G A42C C49U C62A, the yeast fitness was no more than 0.5.

As to C11A C46U A70G, the yeast fitness was 0.56.

With C11U C49G C62U, the yeast fitness was no more than 0.5.

Turning to C4U A15G C33A U59C C60U, the yeast fitness is no more than 0.5.

On to C11U G18A G48A G67C, for which the yeast fitness is no more than 0.5.

Take A36U U54A U64C A69U: the yeast fitness is no more than 0.5.

For C5U G25A C49U, the yeast fitness is 0.802.

In the case of U16A G18C U26A U47C A65C, the yeast fitness was no more than 0.5.

With C5G C33U G44C, the yeast fitness is no more than 0.5.

Take G23C C29U G44A C62U: the yeast fitness was no more than 0.5.

For U2G G6A A20G, the yeast fitness was 0.61.

As for C22G A45C C61U A65G, the yeast fitness is no more than 0.5.

G38C G50C: the yeast fitness came out at 0.562.

In the case of C30G U47C G51A C66U, the yeast fitness was no more than 0.5.

Take U3G A14G C60G: the yeast fitness is no more than 0.5.

For C11U C31G C46G G52A C66U, the yeast fitness is no more than 0.5.

For C4U G6A C29G G41A C60A, the yeast fitness was no more than 0.5.

C27U A43U: the yeast fitness is 1.06.

As to C11A A36G A43C G48A, the yeast fitness was 0.558.

With C46G U54C C62A, the yeast fitness is no more than 0.5.

Regarding C24U G63C, the yeast fitness was 0.771.

In the case of C4G G17C A20U A37C, the yeast fitness is 0.717.

Regarding G25A A42G G44C C49G A70U, the yeast fitness was no more than 0.5.

Turning to C11U C27G A43C A57U, the yeast fitness amounted to 0.696.

Turning to G10C C22A C24G G50C A65C, the yeast fitness is no more than 0.5.

On to C5G A42G, for which the yeast fitness was 0.701.

On to U7C U32G, for which the yeast fitness came to 0.576.

Consider U26C C27A, for which the yeast fitness was 0.859.

C30G U47A G50C A65G G68C: the yeast fitness is no more than 0.5.

Regarding G25C A42G G68A, the yeast fitness worked out at 0.621.

With A14G U19C C60G, the yeast fitness is no more than 0.5.

C4U C27U G39C U47A: the yeast fitness was no more than 0.5.

As for U35G C46U C62U, the yeast fitness turned out to be 0.579.

Regarding U32C U35C A37U G52A C66A, the yeast fitness is 0.719.

Consider C11U A21G A37U G41A, for which the yeast fitness is no more than 0.5.

With U26A C60U, the yeast fitness was determined as 0.744.

As to C22U C33G G58C, the yeast fitness is 0.525.

Consider C31U G48A A69C, for which the yeast fitness is 0.772.

On to C29G C34A A37G, for which the yeast fitness was no more than 0.5.

Consider C24G A36G C55G, for which the yeast fitness was no more than 0.5.

Consider U2C C30U C31A A40U C49A, for which the yeast fitness is no more than 0.5.

Regarding C22U C27G C31U G68A, the yeast fitness is no more than 0.5.

U7A C27U C29U G58A G68A: the yeast fitness was no more than 0.5.

As to U7G C31U A69U, the yeast fitness turned out to be 0.628.

Consider A21G U32C U59G C61U C66U A70C, for which the yeast fitness came out at 0.572.

Take U2C C31G G56A U59A: the yeast fitness was no more than 0.5.

Consider U7C A42U A70U, for which the yeast fitness worked out at 0.584.

Take U8G G51A A65U: the yeast fitness was no more than 0.5.

Take A37G A45G: the yeast fitness stood at 0.707.

Turning to U19C C27A C30G A45C, the yeast fitness was no more than 0.5.

As to A15G C30A C62G, the yeast fitness is 0.634.

As for G50C G56A G58A, the yeast fitness came out at 0.64.

Regarding A15C U19A U64A A65G G67U, the yeast fitness was no more than 0.5.

Turning to C11U C29U A36U C66U G67A, the yeast fitness is no more than 0.5.

Take G6C U19G G48C: the yeast fitness is no more than 0.5.

With U2G C60A C66G, the yeast fitness came to 0.989.

For U7C U13A C24U G50U G51A U59A A65C, the yeast fitness was no more than 0.5.

Take U2A U47G C49A C60U A65C: the yeast fitness was no more than 0.5.

For C5A A14G C31A C55A C61A G63A, the yeast fitness came to 0.536.

Consider C33A A37C C61U C62A, for which the yeast fitness is 0.635.

As for U13A C46U G67C, the yeast fitness is 0.53.

In the case of G9C A21G G44C U47C A70U, the yeast fitness is no more than 0.5.

On to G10A G23C C33G C55G, for which the yeast fitness was no more than 0.5.

In the case of U8C A45C, the yeast fitness amounted to 0.802.

On to G6C C22G A37U A43G C62G, for which the yeast fitness stood at 0.509.

For the variant A15C G52A A57U C60U A65G G68A, the yeast fitness was no more than 0.5.

Take C11G A36U A42G A43C C49U A57U A65C: the yeast fitness is no more than 0.5.

Regarding U3A C5A G6C A15G U16A U26G C60G C61U, the yeast fitness turned out to be 0.514.

With U3A C5A A45C G50C C61U G68A, the yeast fitness was no more than 0.5.

In the case of G10A A15G, the yeast fitness came to 0.782.

Turning to G12A C62U A70U, the yeast fitness amounted to 0.695.

For G10C A40U A57C A65U, the yeast fitness is no more than 0.5.

G6A A14U G52A G63C: the yeast fitness was no more than 0.5.

With A42U C49U, the yeast fitness is 0.975.

Take C22U G52A C61U: the yeast fitness was no more than 0.5.
